Experimental data taken from ChEMBL document CHEMBL1139823, “Rational design of conformationally restricted quinazolinone inhibitors of poly(ADP-ribose)polymerase” (Bioorg Med Chem Lett, 2007).

How the values were obtained:
[1] = biological target: Poly [ADP-ribose] polymerase 1 (Homo sapiens, UniProt P09874); test: Inhibition of human PARP1
[2] = Drug level in mouse brain at 32 mg/kg, po after 0.5 hr; format: ADME, organism-based; parameters: dose 32 mg/kg, route oral; conditions: read-out: Drug uptake
Outline: (§1)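 Mice dosed orally at 32 mg/kg (n = 2). Compound levels in brain (µg/g tissue) and plasma (µg/mL) measured by ex vivo assay at 0.5 and 2.0 h after dosing.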

[3] = Drug level in mouse brain at 32 mg/kg, po after 2.0 hrs; format: ADME, organism-based; parameters: dose 32 mg/kg, route oral; conditions: read-out: Drug uptake; outline: as §1
[4] = Drug level in mouse plasma at 32 mg/kg, po after 0.5 hr; format: ADME, organism-based; parameters: dose 32 mg/kg, route oral; outline: as §1
[5] = Drug level in mouse plasma at 32 mg/kg, po after 2.0 hrs; format: ADME, organism-based; parameters: dose 32 mg/kg, route oral; outline: as §1
[6] = Metabolic stability assessed as Intrinsic clearance in mouse liver microsomes after 60 mins
[7] = Metabolic stability assessed as Intrinsic clearance in human liver microsomes after 60 mins

Chain of Poly [ADP-ribose] polymerase 1 (P09874 whole entry): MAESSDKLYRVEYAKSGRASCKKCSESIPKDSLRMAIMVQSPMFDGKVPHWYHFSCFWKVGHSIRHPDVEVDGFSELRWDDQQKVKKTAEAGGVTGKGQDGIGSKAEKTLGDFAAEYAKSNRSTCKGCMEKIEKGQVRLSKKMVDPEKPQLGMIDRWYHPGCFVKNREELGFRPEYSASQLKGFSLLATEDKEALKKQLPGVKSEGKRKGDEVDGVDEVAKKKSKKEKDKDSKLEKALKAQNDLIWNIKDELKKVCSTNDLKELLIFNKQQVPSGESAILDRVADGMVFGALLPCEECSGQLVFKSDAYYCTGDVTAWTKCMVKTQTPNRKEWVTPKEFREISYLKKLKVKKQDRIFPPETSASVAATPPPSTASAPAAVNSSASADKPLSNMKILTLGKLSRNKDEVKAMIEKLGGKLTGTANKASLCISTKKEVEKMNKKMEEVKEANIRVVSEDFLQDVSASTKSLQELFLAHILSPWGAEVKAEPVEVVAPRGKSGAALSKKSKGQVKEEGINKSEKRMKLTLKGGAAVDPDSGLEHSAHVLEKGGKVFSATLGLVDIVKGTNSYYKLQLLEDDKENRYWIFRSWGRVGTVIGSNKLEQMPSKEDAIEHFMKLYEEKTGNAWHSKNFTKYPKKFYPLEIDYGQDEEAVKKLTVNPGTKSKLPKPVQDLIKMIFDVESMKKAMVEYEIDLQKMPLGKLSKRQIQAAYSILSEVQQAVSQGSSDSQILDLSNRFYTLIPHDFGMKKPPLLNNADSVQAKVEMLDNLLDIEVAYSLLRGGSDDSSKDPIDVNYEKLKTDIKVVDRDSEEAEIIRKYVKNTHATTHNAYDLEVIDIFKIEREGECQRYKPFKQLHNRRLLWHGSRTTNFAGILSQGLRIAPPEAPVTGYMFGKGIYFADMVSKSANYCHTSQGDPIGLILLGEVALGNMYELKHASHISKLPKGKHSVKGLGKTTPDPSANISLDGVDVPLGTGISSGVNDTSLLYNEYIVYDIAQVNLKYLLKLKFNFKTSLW

Structure (SMILES): O=c1[nH]c(C2=C[C@@H](N3CCC(c4ccccc4)CC3)CC2)nc2c(Cl)cccc12
- IC50 [1]: 8.7 nM
- concentration at 0.5 h [2]: 19800 ng/g
- concentration at 2 h [3]: 18100 ng/g
- concentration at 0.5 h [4]: 8700 ng/mL
- concentration at 2 h [5]: 4400 ng/mL
- CLint scaled at 1 h [6]: 1160 mL/min/kg
- CLint scaled at 1 h [7]: 22 mL/min/kg

Structure (SMILES): O=c1[nH]c(C2=C[C@@H](N3CCC(c4ccc(F)cc4)CC3)CC2)nc2c(Cl)cccc12
- IC50 [1]: 35 nM
- concentration at 0.5 h [2]: 6700 ng/g
- concentration at 2 h [3]: 12500 ng/g
- concentration at 0.5 h [4]: 13600 ng/mL
- concentration at 2 h [5]: 11300 ng/mL
- CLint scaled at 1 h [6]: 686 mL/min/kg
- CLint scaled at 1 h [7]: 17 mL/min/kg

Structure (SMILES): O=c1[nH]c(C2=CC(N3CC=C(c4ccc(F)cc4)CC3)CC2)nc2ccccc12 (configuration not stated)
- IC50 [1]: 18 nM

Structure (SMILES): O=c1[nH]c(C2=C[C@@H](N3CC=C(c4ccccc4)CC3)CC2)nc2c(Cl)cccc12
- IC50 [1]: 15 nM
- concentration at 0.5 h [2]: 2000 ng/g
- concentration at 2 h [3]: 3000 ng/g
- concentration at 0.5 h [4]: 17100 ng/mL
- concentration at 2 h [5]: 18100 ng/mL

Structure (SMILES): O=c1[nH]c(C2=C[C@H](N3CC=C(c4ccccc4)CC3)CC2)nc2c(Cl)cccc12
- IC50 [1]: 286 nM

Structure (SMILES): O=c1[nH]c(C2=CC(N3CC=C(c4ccc(F)cc4)CC3)CC2)nc2c(Cl)cccc12 (configuration not stated)
- IC50 [1]: 36 nM
- concentration at 0.5 h [2]: 400 ng/g
- concentration at 2 h [3]: 900 ng/g
- concentration at 0.5 h [4]: 15200 ng/mL
- concentration at 2 h [5]: 17700 ng/mL
- CLint scaled at 1 h [6]: 1330 mL/min/kg
- CLint scaled at 1 h [7]: 54 mL/min/kg

Structure (SMILES): O=c1[nH]c([C@H]2CC[C@H](N3CC=C(c4ccccc4)CC3)CC2)nc2ccccc12
- IC50 [1]: 8400 nM

Structure (SMILES): O=c1[nH]c(C2=CC(N3CC=C(c4ccccc4)CC3)CCC2)nc2ccccc12 (configuration not stated)
- IC50 [1]: 160 nM

Structure (SMILES): O=c1[nH]c([C@H]2CC[C@@H](N3CC=C(c4ccccc4)CC3)CC2)nc2ccccc12
- IC50 [1]: 1600 nM

Structure (SMILES): Cc1cccc2c(=O)[nH]c(CCCN3CC=C(c4ccc(Cl)cc4)CC3)nc12
- IC50 [1]: 16 nM

Structure (SMILES): O=c1[nH]c(CCCN2CCC(c3ccccc3)CC2)nc2c(Cl)cccc12
- IC50 [1]: 103 nM
- concentration at 0.5 h [2]: 11600 ng/g
- concentration at 2 h [3]: 3900 ng/g
- concentration at 0.5 h [4]: 12500 ng/mL
- concentration at 2 h [5]: 9400 ng/mL

Structure (SMILES): O=c1[nH]c(CCCN2CCC(c3ccc(F)cc3)CC2)nc2c(Cl)cccc12
- IC50 [1]: 47 nM

Structure (SMILES): O=c1[nH]c(C2=C[C@H](N3CCC(c4ccc(F)cc4)CC3)CC2)nc2c(Cl)cccc12
- IC50 [1]: 257 nM

Structure (SMILES): Cc1cccc2c(=O)[nH]c(C3=CC(N4CCC(c5ccc(F)cc5)CC4)CC3)nc12 (configuration not stated)
- IC50 [1]: 30 nM

Structure (SMILES): Cc1cccc2c(=O)[nH]c(C3=CC(N4CCC(c5ccc(Cl)cc5)CC4)CC3)nc12 (configuration not stated)
- IC50 [1]: 46 nM

Structure (SMILES): Cc1cccc2c(=O)[nH]c(C3=CC(N4CCN(c5ccc(Cl)cc5)CC4)CC3)nc12 (configuration not stated)
- IC50 [1]: 12 nM

Structure (SMILES): O=c1[nH]c(CCCN2CC=C(c3ccc(F)cc3)CC2)nc2ccccc12
- IC50 [1]: 16 nM

Structure (SMILES): O=c1[nH]c(CCCN2CC=C(c3ccc(Cl)cc3)CC2)nc2ccccc12
- IC50 [1]: 8.9 nM

Structure (SMILES): O=c1[nH]c(CCCN2CC=C(c3ccccc3)CC2)nc2c(Cl)cccc12
- concentration at 0.5 h [2]: 8000 ng/g
- concentration at 2 h [3]: 8400 ng/g
- concentration at 0.5 h [4]: 1300 ng/mL
- concentration at 2 h [5]: 1200 ng/mL

Structure (SMILES): O=c1[nH]c(CCCN2CC=C(c3ccc(F)cc3)CC2)nc2c(Cl)cccc12
- concentration at 0.5 h [2]: 8400 ng/g
- concentration at 2 h [3]: 2800 ng/g
- concentration at 0.5 h [4]: 1900 ng/mL
- concentration at 2 h [5]: 1200 ng/mL
- CLint scaled at 1 h [6]: 3910 mL/min/kg

Structure (SMILES): O=c1[nH]c(N2CCC(N3CC=C(c4ccccc4)CC3)C2)nc2ccccc12 (configuration not stated)
- IC50 [1]: 300 nM

Structure (SMILES): Cc1cccc2c(=O)[nH]c(C3=CC(N4CC=C(c5ccc(F)cc5)CC4)CC3)nc12 (configuration not stated)
- IC50 [1]: 25 nM

Structure (SMILES): O=c1[nH]c(C2=CC(N3CCN(c4ccc(Cl)cc4)CC3)CC2)nc2ccccc12 (configuration not stated)
- IC50 [1]: 25 nM
- concentration at 0.5 h [2]: 1300 ng/g
- concentration at 2 h [3]: 2200 ng/g
- concentration at 0.5 h [4]: > 20100 ng/mL
- concentration at 2 h [5]: > 20400 ng/mL

Structure (SMILES): O=c1[nH]c(C2=CC(N3CCN(c4ccc(F)cc4)CC3)CC2)nc2c(Cl)cccc12 (configuration not stated)
- IC50 [1]: 25 nM

Structure (SMILES): O=c1[nH]c(N2CC(N3CC=C(c4ccccc4)CC3)C2)nc2ccccc12
- IC50 [1]: 504 nM

Structure (SMILES): Cc1cccc2c(=O)[nH]c(CCCN3CC=C(c4ccc(F)cc4)CC3)nc12
- IC50 [1]: 8 nM

Structure (SMILES): O=c1[nH]c(C2=CC(N3CC=C(c4ccccc4)CC3)CC2)nc2ccccc12 (racemic)
- IC50 [1]: 16 nM

Structure (SMILES): O=c1[nH]c(C2CCCC(N3CC=C(c4ccccc4)CC3)C2)nc2ccccc12 (racemic)
- IC50 [1]: 1800 nM

Structure (SMILES): O=c1[nH]c(C2CCC(N3CCC(c4ccccc4)CC3)C2)nc2ccccc12 (stereo in doubt; cis)
- IC50 [1]: 435 nM

Structure (SMILES): O=c1[nH]c(C2CCC(N3CCC(c4ccccc4)CC3)C2)nc2ccccc12 (stereo in doubt; trans)
- IC50 [1]: 555 nM
